Bioassay records (PubChem)
rRNA inh HTS = reduced GFP signal of wild-type E. coli, primary screen, bacterial rRNA inhibitor project, GFP/RFP fluorescence, OD600, single point | E. coli WT GFP vs humanized-ribosome RFP mutants, 24 h; stronger effect = lower value; DMSO median 0, no signal -100 | GFP signal change (wild-type ribosome), % (test concentration not listed) | hit rate 1.6% among 350,000 | AID 720706, 2013;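 active = significant combined selectivity score with lowered wild-type GFP, culture density cut under 30%, mutant RFP and density less affected; inactive = any of these conditions unmet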
RAD54 inh = inhibitors of human RAD54 branch migration, primary screen, biochemical, fluorescence, single point. inhibition, % at 10.4 µM. AID 602329, 2012. DNA repair and recombination protein RAD54-like (Homo sapiens), Q92698. RAD54 Holliday junction branch migration, FAM/BHQ fluorescence. hit rate 0.14% among 360,000;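 active = mean normalized replicate activity at least 40 and at least half of replicates scoring 40 or more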;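 also: 0% = median of neutral control wells and 100% = median of positive control wells; inhibitors cause a drop in the FAM fluorescence signal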
RAD52 anneal inh = RAD52 DNA annealing inhibitors, primary screen, biochemical, FRET, single point, set 2. DNA repair protein RAD52 homolog (Homo sapiens), P43351. recombinant RAD52 DNA annealing, FRET fluorescence. inhibition, % at 18.7 µM. hit rate 0.46% among 360,000. AID 651710, 2012;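 active = every replicate showing at least 50% inhibition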
Target sequence (P43351 whole entry, looked up): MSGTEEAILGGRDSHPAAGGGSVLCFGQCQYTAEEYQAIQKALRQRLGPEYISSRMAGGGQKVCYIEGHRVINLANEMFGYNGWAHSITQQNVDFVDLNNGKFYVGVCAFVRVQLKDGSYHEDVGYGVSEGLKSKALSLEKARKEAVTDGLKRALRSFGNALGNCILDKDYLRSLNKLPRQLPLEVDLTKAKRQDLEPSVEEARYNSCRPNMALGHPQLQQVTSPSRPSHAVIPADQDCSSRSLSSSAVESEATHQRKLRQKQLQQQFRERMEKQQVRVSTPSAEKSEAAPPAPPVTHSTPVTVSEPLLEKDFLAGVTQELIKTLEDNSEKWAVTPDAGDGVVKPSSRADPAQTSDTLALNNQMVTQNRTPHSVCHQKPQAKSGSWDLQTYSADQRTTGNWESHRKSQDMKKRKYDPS
E-selectin induc = E-selectin induction in HUVECs, primary screen, imaging, HUVEC, immunofluorescence imaging, single point. P16581. normalized: neutral wells 0, TNF-alpha wells 100. activation, % at 7.58 µM. hit rate 0.37% among 260,000. AID 686992, 2013;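 active = mean E-selectin-positive cell signal at least 10% of the positive control, reached in at least 60% of replicates, without over 20% cell loss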
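Test system: HUVEC; input: 3,000 HUVEC/well; measured by: immunofluorescence imaging; read-out: % PE-positive cells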
AF4-AF9 inh = inhibitors of AF4 peptide binding to AF9, primary screen, biochemical, AlphaScreen, biotin-AF4 peptide, FLAG-AF9, single point | inhibition, % at 10 µM | Protein AF-9 (Homo sapiens), P42568 | hit rate 0.47% among 350,000;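 active = every replicate reaching a set inhibition limit, whatever the replicate mean, cut at about 25% in these data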;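 also: 0% = plate neutral control median and 100% = total signal loss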
INS-1E GSIS act = GLuc luminescence reporter in INS-1E cells, primary screen for activators of glucose-dependent secretion of insulin. INS-1E GLuc reporter insulin secretion, 2-3 h. activation, % at 16.6 µM. hit rate 0.61% among 370,000. AID 743287, 2014;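 active = lowest replicate activation of at least 40%, so every replicate reaches that level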;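 also: 0% = median of neutral control wells and 100% = median of IBMX positive control wells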
The depositor's hits bear a star; . = no result shown. In the library only some 2.6% were active in any assay of this set; here they are far more common.

SMILES | rRNA inh HTS | RAD54 inh | RAD52 anneal inh | E-selectin induc | AF4-AF9 inh | INS-1E GSIS act
COc1ccc(NC(=O)NC[C@H]2CC[C@H]3[C@H](CN3Cc3ccccc3C(=O)O)O2)cc1 | . | . | 54* | . | 16 | .
CC(C)(C)c1nc2ccccc2c2nnc(SCC(=O)Nc3nccs3)n12 | . | 10 | . | . | . | 77*
C[C@H]1CCCCO[C@@H](CN(C)Cc2ccc3c(c2)OCO3)[C@@H](C)CN([C@@H](C)CO)C(=O)c2cc(NC(=O)Nc3ccc4c(c3)OCO4)ccc2O1 | 7 | -1 | 0 | . | 16 | -35
COc1ccc(C2(C)CC(C)(C)Nc3ccccc32)cc1 (centres undefined) | -29* | 6 | 4 | . | 5 | 9
O=C(C[C@@H]1C[C@H]2c3cc(NC(=O)Nc4ccccc4)ccc3O[C@H]2[C@@H](CO)O1)NCCN1CCCCC1 | 7 | -4 | 21 | 0 | 7 | 13
Cc1ccc(NC(N)=S)cc1C | 5 | -2 | 4 | 0 | -2 | 8
CC(Oc1cc2oc(=O)c3c(c2cc1Cl)CCCC3)C(=O)NCC1CCC(C(=O)O)CC1 (centres undefined) | -14 | 3 | -6 | 87* | -3 | 29
CNC[C@@H]1Oc2ncc(-c3ccccc3C)cc2C(=O)N([C@H](C)CO)C[C@@H]1C | 7 | . | -13 | 0 | 4 | 21
CN(C)CC/C=C1\c2ccccc2Sc2ccc(Cl)cc21 | -58 | 9 | 46 | 0 | 24 | 12
CCOc1ccc(OCCC(=O)OCC(=O)c2c(N)n(CC(C)C)c(=O)n(C)c2=O)cc1 | -17* | 12 | -14 | 0 | 3 | -37
Cc1ccc(OCc2ccc(C(=O)NN)o2)cc1C | -32* | -12 | -4 | 0 | -1 | -4
Cc1[nH]c2ccccc2c1/C=C(\C#N)C(=O)NCC1CCCO1 (centres undefined) | -23* | . | -16 | 2 | 3 | 4
COc1ccc(S(=O)(=O)Nc2ccc3c(c2)CC(=O)N([C@H](C)CO)C[C@H](C)[C@H](CN(C)Cc2ccccc2)O3)cc1 | 1 | -2 | 4 | . | 0 | -7
O=C(CNc1cccc(Cl)c1)NNC(=S)NCc1ccccc1 | -24* | -2 | -18 | 2 | 2 | -31
CN(C)/C=N/c1nc2ccc3c(c2s1)CCCC3 | -26* | 14 | -15 | . | -21 | 32
NS(=O)(=O)c1ccc(CCNC(=O)C(=O)c2c[nH]c3ccccc23)cc1 | -22* | . | -12 | -1 | 4 | -6
CC(Oc1cc2oc(=O)c3c(c2cc1Cl)CCC3)C(=O)NCC1CCC(C(=O)O)CC1 (centres undefined) | 2 | 4 | 6 | . | 0 | -10
NC(=O)NC(=O)COC(=O)c1ccccc1Oc1ccccc1 | . | -11 | . | . | . | .
COc1ccc(NC(=O)N2CCCCN3[C@H](C2)[C@@H](c2ccc(C#Cc4ccccc4)cc2)[C@@H]3CO)cc1 | . | 7 | 82* | . | -8 | .
NC1=NC[C@@H](Cc2ccc(O)cc2)N1CCc1cccc2ccccc12 | -59 | 14 | 16 | 0 | 12 | 23
CCOc1cc(/C=N/Nc2ccc(S(=O)(=O)Nc3ccccc3C(=O)O)cc2[N+](=O)[O-])cc(Cl)c1O | -8.1* | 0 | -5 | 0 | -2 | .
